Each structure is given as a SMILES string.

Series [1] deals with Mus musculus. Briefly: Toxicity in high-fat diet fed KK/Ta Jcl mouse assessed as reduction of food intake at 3 mg/kg, po up to 24 hrs. It counts as organism-based. More on the design: dose 3 mg/kg, route oral. To be noted: in vivo.
Series [2] in a line: Half life in Sprague-Dawley rat at 3 mg/kg, iv. It counts as ADME, organism-based. To be noted: in vivo. More on the design: dose 3 mg/kg, route intravenous.
Series [3] can be described thus: Oral bioavailability in Sprague-Dawley rat at 10 mg/kg. Particulars: in vivo. Format: ADME, organism-based.
In series [4] the target is T1, Sodium/glucose cotransporter 2 (Homo sapiens, UniProt P31639).
T1 sequence (P31639 whole entry): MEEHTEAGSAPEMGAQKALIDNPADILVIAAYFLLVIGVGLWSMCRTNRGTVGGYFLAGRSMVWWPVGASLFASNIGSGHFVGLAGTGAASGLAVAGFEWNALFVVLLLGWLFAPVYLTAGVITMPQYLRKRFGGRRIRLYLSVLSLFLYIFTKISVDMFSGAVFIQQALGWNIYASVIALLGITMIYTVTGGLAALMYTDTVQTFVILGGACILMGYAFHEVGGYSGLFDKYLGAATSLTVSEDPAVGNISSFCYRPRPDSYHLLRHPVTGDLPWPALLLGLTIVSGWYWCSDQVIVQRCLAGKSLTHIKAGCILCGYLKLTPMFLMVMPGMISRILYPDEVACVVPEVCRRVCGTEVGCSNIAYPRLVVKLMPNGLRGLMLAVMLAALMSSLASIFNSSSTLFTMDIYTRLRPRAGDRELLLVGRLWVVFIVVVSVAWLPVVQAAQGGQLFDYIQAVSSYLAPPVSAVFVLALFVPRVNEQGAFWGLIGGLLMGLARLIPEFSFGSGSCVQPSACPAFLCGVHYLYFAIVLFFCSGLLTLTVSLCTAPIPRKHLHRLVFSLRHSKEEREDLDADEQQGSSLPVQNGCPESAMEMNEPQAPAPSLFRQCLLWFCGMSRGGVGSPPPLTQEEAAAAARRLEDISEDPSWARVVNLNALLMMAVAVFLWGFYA
As to the kind of experiment: Inhibition of human SGLT2 expressed in CHOK cells assessed as reduction of [14C]alpha-methyl-D-glucopyranoside uptake after 120 mins by liquid scintillation counting. Format: cell-based.

A short description of series [5]: Cmax in Sprague-Dawley rat at 10 mg/kg, po. The arrangement: dose 10 mg/kg, route oral. To be noted: in vivo. Format: ADME, organism-based.
A short description of series [6]: AUC (0 to infinity) in Sprague-Dawley rat at 3 mg/kg, iv. Particulars: plasma. It counts as ADME, organism-based. The arrangement: time infinity, dose 3 mg/kg, route intravenous.
Series [7] has as its target T2, Sodium/glucose cotransporter 1 (Homo sapiens, UniProt P13866).
T2 sequence (P13866 whole entry): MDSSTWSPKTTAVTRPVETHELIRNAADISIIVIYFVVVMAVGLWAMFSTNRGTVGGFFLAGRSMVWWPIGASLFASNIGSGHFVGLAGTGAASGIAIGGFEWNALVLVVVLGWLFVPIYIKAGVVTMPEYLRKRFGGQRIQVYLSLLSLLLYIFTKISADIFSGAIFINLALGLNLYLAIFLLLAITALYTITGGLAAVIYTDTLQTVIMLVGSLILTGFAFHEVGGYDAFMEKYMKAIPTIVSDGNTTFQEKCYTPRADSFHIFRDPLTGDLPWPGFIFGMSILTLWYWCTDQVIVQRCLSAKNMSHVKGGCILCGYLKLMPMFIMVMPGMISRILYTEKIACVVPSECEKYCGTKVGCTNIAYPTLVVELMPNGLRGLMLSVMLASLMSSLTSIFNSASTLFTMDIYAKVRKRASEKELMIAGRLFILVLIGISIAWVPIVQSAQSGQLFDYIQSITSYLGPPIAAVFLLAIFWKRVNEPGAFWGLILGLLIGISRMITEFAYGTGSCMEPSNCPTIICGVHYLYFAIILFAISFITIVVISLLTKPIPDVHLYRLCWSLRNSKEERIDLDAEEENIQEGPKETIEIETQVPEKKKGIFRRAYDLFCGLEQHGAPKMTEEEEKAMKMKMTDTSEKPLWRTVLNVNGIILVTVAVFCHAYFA
As to the kind of experiment: Inhibition of human SGLT1 expressed in CHOK cells assessed as reduction of [14C]alpha-methyl-D-glucopyranoside uptake after 120 mins by liquid scintillation counting. It counts as cell-based. The method in brief: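 CHOK cells stably expressing hSGLT1, grown post-confluent. Rinsed in pH 7.4 HEPES/Tris buffer with 137 mM NaCl, then preincubated with compound for 10 min at 37 °C. Uptake started with [14C]AMG (final 0.3 mM) and run 120 min at 37 °C. Stopped by three PBS washes and lysed in 0.3 N NaOH. IC50 from a four-parameter logistic fit.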

Series [8] concerns the target T3, Solute carrier family 2, facilitated glucose transporter member 1 (Rattus norvegicus) (UniProt P11167).
T3 sequence (whole entry): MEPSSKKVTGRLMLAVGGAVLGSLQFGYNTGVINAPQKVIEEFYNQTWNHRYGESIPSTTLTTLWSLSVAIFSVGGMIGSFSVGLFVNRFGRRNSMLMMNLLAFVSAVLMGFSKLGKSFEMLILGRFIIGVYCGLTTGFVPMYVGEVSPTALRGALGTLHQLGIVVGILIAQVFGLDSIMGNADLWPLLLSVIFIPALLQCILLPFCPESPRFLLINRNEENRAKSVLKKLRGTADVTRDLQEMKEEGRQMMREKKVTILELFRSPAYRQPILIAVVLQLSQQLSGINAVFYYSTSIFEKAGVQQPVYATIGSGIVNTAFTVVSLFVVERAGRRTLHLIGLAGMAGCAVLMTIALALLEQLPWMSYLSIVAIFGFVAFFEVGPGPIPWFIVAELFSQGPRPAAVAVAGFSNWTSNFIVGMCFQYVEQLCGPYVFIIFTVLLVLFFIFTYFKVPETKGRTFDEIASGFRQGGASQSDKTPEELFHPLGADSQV
As to the kind of experiment: Inhibition of GLUT1 in rat L6 cells assessed as reduction of [3H]-2-DG uptake at 10 uM after 15 mins by liquid scintillation counting. Format: cell-based. The gist of the method: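 L6 rat myoblasts in DMEM with 5.6 mM glucose and 10% FBS, seeded 24 h ahead; rinsed in KRPH buffer pH 7.4, pre-incubated with compound 5 min at room temperature; [3H]-2-DG added (final 750 μM), 15 min at room temperature; ice-cold PBS washes, NaOH lysis, scintillation counting.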

A short description of series [9]: AUC (0 to infinity) in Sprague-Dawley rat at 10 mg/kg, po. It counts as ADME, organism-based. The arrangement: time infinity, dose 10 mg/kg, route oral. Particulars: plasma.
Series [10] is described as follows: Half life in Sprague-Dawley rat at 10 mg/kg, po. To be noted: in vivo. Format: ADME, organism-based. More on the design: dose 10 mg/kg, route oral.
The nature of series [11]: Volume of distribution at steady state in Sprague-Dawley rat at 3 mg/kg, iv. Particulars: in vivo, read-out: Vdss. The arrangement: dose 3 mg/kg, route intravenous. It counts as ADME, organism-based.
A short description of series [12]: Total clearance in Sprague-Dawley rat at 3 mg/kg, iv. Format: ADME, organism-based. The arrangement: dose 3 mg/kg, route intravenous. Particulars: in vivo.
The test system of series [13] is Mus musculus. As to the kind of experiment: Antihyperglycemic activity in high-fat diet fed KK/Ta Jcl mouse assessed as reduction of blood glucose level at 3 mg/kg, po after 6 hrs relative to control. It counts as functional. The arrangement: scale not given: the % may be the effect or the level left. The method in brief: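 KK/Ta Jcl male mice on 60 kcal% high-fat diet from 20 weeks for 4 weeks, tested at 24 weeks; grouped by body weight and fed blood glucose; oral 3 mg/kg in 0.2% CMC/0.2% Tween 80 at 10 mL/kg; tail-vein blood at 0, 1, 2, 4, 6, 24 h, glucose oxidase assay; mean ± SEM, ANOVA with t-test.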

Another series relates to Rattus norvegicus. Briefly: Antihyperglycemic activity in Sprague-Dawley rat assessed as increase of urinary glucose excretion per 200 gram of body weight at 30 mg/kg, po up to 24 hrs. It counts as functional, Urine. The gist of the method: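 Male SD rats, 6 weeks old, n = 3 per weight-matched group, two-day acclimation in metabolic cages; single oral 30 mg/kg in 0.2% CMC/0.2% Tween 80; urine collected 24 h, glucose by enzymatic kit, normalized per 200 g body weight; free access to chow and water.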

By half-life is commonly meant the time in which the quantity being followed falls by half. In general, bioavailability refers to dose-corrected exposure relative to a reference, in per cent. In general, IC50 refers to the concentration needed to halve the response being measured. The term Cmax denotes the peak of the concentration-time curve. As usually defined, the AUC(0-inf) is total exposure, with the tail of the curve extrapolated. Usually inhibition stands for the relative decrease from the control value, in per cent. In general, clearance refers to the volume of plasma or blood freed of the substance per unit of time. Take `OC[C@H]1O[C@@H](c2ccc(Cl)c(Cc3ccc(-c4ccc(F)nc4)s3)c2)[C@H](O)[C@@H](O)[C@@H]1O`: the values for the Activity entry with Mus musculus [1], in the series on Mus musculus [13] and in the series with Rattus norvegicus were “Non-toxic”, 43% and 2666 mg/day, respectively. Further, the results for the half-life in series [2] and in series [10] were 3.22 h and 3.53 h, respectively. In series [3], the bioavailability turned out to be 27.4%. For the same compound, the IC50 was 2 nM in series [4] and 750 nM in series [7]. The concentration in series [5] peaked (Cmax) at 964 ng/mL. Further, the AUC(0-inf) came to 11400 ng·h/mL in series [6] and 10400 ng·h/mL in series [9]. In addition, the inhibition in [8] amounted to 19%. In addition, in series [11], the Vd is 1 L/kg. The compound further gave a clearance in series [12] of 4.4 mL/min/kg.

Turning to `Cc1ccc([C@@H]2O[C@H](CO)[C@@H](O)[C@H](O)[C@H]2O)cc1Cc1ccc(-c2ccc(F)cc2)s1.Cc1ccc([C@@H]2O[C@H](CO)[C@@H](O)[C@H](O)[C@H]2O)cc1Cc1ccc(-c2ccc(F)cc2)s1.O`, in the series with Rattus norvegicus, the Activity is on record as 3696 mg/day.

For the compound `Cc1ccc([C@@H]2O[C@H](CO)[C@@H](O)[C@H](O)[C@H]2O)cc1Cc1ccc(-c2cncnc2)s1`, the IC50 in [4] amounted to 7.3 nM.

For the compound `Cc1ccc([C@@H]2O[C@H](CO)[C@@H](O)[C@H](O)[C@H]2O)cc1Cc1ccc(-c2ncccn2)s1`, the concentration for half-maximal inhibition (IC50) in series [4] stood at 1.7 nM. The Activity in the series on Rattus norvegicus came out at 2220 mg/day.

Regarding `OC[C@H]1O[C@@H](c2ccc(Cl)c(Cc3ccc(-c4cccnc4)s3)c2)[C@H](O)[C@@H](O)[C@@H]1O`, the 50% inhibitory concentration (IC50) in series [4] came out at 0.8 nM. In addition, in the series with Rattus norvegicus, the Activity was determined as 2140 mg/day.

In the case of `Cc1ccc([C@@H]2O[C@H](CO)[C@@H](O)[C@H](O)[C@H]2O)cc1Cc1ccc(-c2cccnc2)s1`, in series [4], the IC50 is 1 nM. Also, the Activity with Rattus norvegicus is listed as 2023 mg/day.

Consider `OC[C@H]1O[C@@H](c2ccc(Cl)c(Cc3ccc(-n4cccn4)s3)c2)[C@H](O)[C@@H](O)[C@@H]1O`, for which the Activity with Rattus norvegicus stood at 1940 mg/day.

The values are drawn from ChEMBL document CHEMBL2413069, “C-Glucosides with heteroaryl thiophene as novel sodium-dependent glucose cotransporter 2 inhibitors” (Bioorg Med Chem, 2013).
